Measured values taken from ChEMBL document CHEMBL4251573, “Synthesis and biological evaluation of N-substituted 3-oxo-1,2,3,4-tetrahydro-quinoxaline-6-carboxylic acid derivatives as tubulin polymerization inhibitors” (Eur J Med Chem, 2018).
Calls of active or inactive are those of the source. The calls are words filed in the database; no cut-off is given here.

Assays:
HeLa = assay: Antiproliferative activity against human HeLa cells after 72 hrs by MTT assay; format: functional, cell-based
Procedure, shortened: (§1)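 HeLa and SMMC-7721 cells in log phase were seeded at 4000-6000 cells/well. After 24 h, quadruplicate wells were treated with a series of concentrations for 72 h. DMSO stocks were 5 mmol/L, with final DMSO below 0.1%. MTT (10 mg/mL in PBS) was added for 4 h, medium replaced with DMSO, and OD read at 490 nm. IC50 came from at least five concentrations; mean and SD of at least three independent experiments.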

SMMC-7721 = assay: Antiproliferative activity against human SMMC7721 cells after 72 hrs by MTT assay; format: functional, cell-based; settings: SMMC-7721, 72 h; procedure, shortened: as §1
K562 = assay: Antiproliferative activity against human K562 cells after 72 hrs by MTT assay; format: functional, cell-based; settings: K562, 72 h
Procedure, shortened: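 K562 cells were grown in RPMI 1640 with 10% FBS at 37 °C in 5% CO2, then seeded at 4000-6000 cells/well. Quadruplicate wells were exposed to drug for 72 h, with final DMSO below 0.1%. After 4 h with MTT, solubilizer (10% SDS, 5% isobutyl alcohol, 0.01 M HCl) was added for 12 h, then OD read at 490 nm. IC50 came from at least five concentrations; mean and SD of at least three experiments.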

Tubulin (Homo sapiens) = Tubulin (Homo sapiens) (UniProt P68371+Q9H4B7+P0DPH7+P68366+Q13509+Q71U36+P04350+Q3ZCM7+P07437+P68363+Q9BQE3+Q6PEY2+Q13885+Q9BVA1+Q9BUF5); assay: Inhibition of tubulin (unknown origin) polymerization at 20 uM after 40 mins by fluorescence assay; format: protein-complex assay
Procedure, shortened: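 Polymerization was run with a fluorescence kit. Compound, in duplicate, was warmed 1 min at 37 °C before adding cold tubulin mix (2 mg/mL tubulin, 80 mM PIPES pH 6.9, 2.0 mM MgCl2, 0.5 mM EGTA, 1.0 mM GTP, 15% glycerol). Fluorescence was read at ex 360/em 450 nm every minute for 1 h at 37 °C and scored at 40 min against 0.1% DMSO vehicle.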

Sus scrofa = species on record: Sus scrofa; assay: Competitive binding affinity to porcine brain tubulin at 0.1 to 10 uM preincubated for 1 hr followed by colchicine addition measured after 1 hr by fluorescence assay
Procedure, shortened: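 Tubulin (4 μM) in 80 mM PIPES pH 6.9, 2 mM MgCl2 and 0.5 mM EGTA was preincubated 1 h at 37 °C with 0.1, 1, 5 or 10 μM test agent, with DMSO as control. Colchicine (10 μM) was then added for another 1 h at 37 °C. Tubulin-colchicine fluorescence was read at ex 340/em 435 nm and normalized to DMSO; at least three replicates, mean ± SD.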

Structure (SMILES)	IC50 (HeLa)	IC50 (SMMC-7721)	IC50 (K562)	inhibition (Tubulin (Homo sapiens))	Activity (Sus scrofa)
COc1ccc(C(=O)N2CC(=O)Nc3cc(C(=O)Nc4ccccc4)ccc32)cc1OC	24.9 µM	34.4 µM	42.9 µM	–	–
CCCCNC(=O)c1ccc2c(c1)NC(=O)CN2C(=O)c1cc(OC)c(OC)c(OC)c1	> 50 µM	43.1 µM	> 50 µM	–	–
COC(=O)c1ccc2c(c1)NC(=O)CN2Cc1ccc(OC)c(OC)c1	38.1 µM	33.2 µM	43.6 µM	–	–
COc1ccc(/C=C\c2cc(OC)c(OC)c(OC)c2)cc1O [COMBRETASTATIN A4]	–	0.0038 µM	0.013 µM	–	–
COc1cc(CN2CC(=O)Nc3cc(C(=O)O)ccc32)cc(OC)c1OC	32.2 µM	39 µM	35.9 µM	–	–
COc1cc(C(=O)N2CC(=O)Nc3cc(C(=O)Nc4ccccc4)ccc32)cc(OC)c1OC	26.4 µM	37.9 µM	> 50 µM	–	–
CCCCNC(=O)c1ccc2c(c1)NC(=O)CN2C(=O)c1ccc(OC)c(OC)c1	> 50 µM	> 50 µM	> 50 µM	–	–
COc1cc(CN2CC(=O)Nc3cc(C(=O)NC4CCCCC4)ccc32)cc(OC)c1OC	41.8 µM	28 µM	42.6 µM	–	–
COc1cc(C(=O)N2CC(=O)Nc3cc(C(=O)NC4CCCCC4)ccc32)cc(OC)c1OC	> 50 µM	40.6 µM	> 50 µM	–	–
COc1cc(C(=O)N2CC(=O)Nc3cc(C(=O)N4CCOCC4)ccc32)cc(OC)c1OC	> 50 µM	39.2 µM	> 50 µM	–	–
COc1ccc(C(=O)N2CC(=O)Nc3cc(C(=O)N4CCOCC4)ccc32)cc1OC	34.9 µM	34.9 µM	> 50 µM	–	–
CC(=O)O[C@H]1C(=O)[C@@]2(C)[C@H]([C@H](OC(=O)c3ccccc3)[C@]3(O)C[C@H](OC(=O)[C@H](O)[C@@H](NC(=O)c4ccccc4)c4ccccc4)C(C)=C1C3(C)C)[C@]1(OC(C)=O)CO[C@@H]1C[C@@H]2O	–	–	–	–	inactive
CCCCNC(=O)c1ccc2c(c1)NC(=O)CN2Cc1cc(OC)c(OC)c(OC)c1	37.5 µM	39.7 µM	43 µM	–	–

Now from value to compound:

IC50 (HeLa)	IC50 (SMMC-7721)	IC50 (K562)	inhibition (Tubulin (Homo sapiens))	Activity (Sus scrofa)	Structure (SMILES)
16.4 µM	12.5 µM	43.2 µM	–	–	COC(=O)c1ccc2c(c1)NC(=O)CN2Cc1ccc(OC)cc1
15.9 µM	7.69 µM	9.8 µM	–	–	COC(=O)c1ccc2c(c1)NC(=O)CN2C(=O)c1ccc(F)cc1
1.42 µM	1.32 µM	3 µM	Active	–	COC(=O)c1ccc2c(c1)NC(=O)CN2C(=O)c1ccc(OC)c(OC)c1
–	1.59 µM	0.89 µM	–	–	COc1cccc2c1C(=O)c1c(O)c3c(c(O)c1C2=O)C[C@@](O)(C(=O)CO)C[C@@H]3O[C@H]1C[C@H](N)[C@H](O)[C@H](C)O1 [DOXORUBICIN]
2.76 µM	2.69 µM	3.42 µM	Active	–	COC(=O)c1ccc2c(c1)NC(=O)CN2Cc1cc(OC)c(OC)c(OC)c1
8.28 µM	5.4 µM	7.72 µM	–	–	COC(=O)c1ccc2c(c1)NC(=O)CN2C(=O)c1ccc(OC)cc1
39.4 µM	9.1 µM	45.3 µM	–	–	COC(=O)c1ccc2c(c1)NC(=O)CN2C(=O)Cc1cc(OC)c(OC)c(OC)c1
